Published values from different studies.
Compare with care: the assays were run in different laboratories.
ADRA2C: Alpha-2C adrenergic receptor (ADRA2C, Homo sapiens, UniProt P18825)
PLEKHA3: PLEKHA3 (Homo sapiens, UniProt Q9HB20)
Fibroblast growth factor 14: Fibroblast growth factor 14 (Homo sapiens, UniProt Q92915)
MAPK14: Mitogen-activated protein kinase 14 (MAPK14, Homo sapiens, UniProt Q16539)

Cc1cc(Oc2ncccc2CN2CCN(c3cccc(F)c3)CC2)ccc1-c1c(C)c(=O)[nH]c(=O)n1C
Ki (ADRA2C; ligand displacement, radioligand): 20 nM

CCOc1ccccc1C(=O)CC(SCc1ccc(Cl)cc1)C(=O)O (stereo not drawn)
Ki (PLEKHA3; ligand displacement, FP): 7800 nM

O=c1cc(-c2ccc([N+](=O)[O-])cc2)[nH]c2c(-c3ccc(Cl)cc3)c(Cc3ccccc3)nn12
Kd (Fibroblast growth factor 14; binding, SPR): 940 nM

C[C@H](Cc1ccc(O)c(O)c1)[C@@H](C)Cc1ccc(O)c(O)c1
Kd (pyrD (Pseudomonas aeruginosa, UniProt Q9HZF8); binding, ITC): 7500 nM

Cc1cc(Oc2ncccc2CN2CCN(c3ccc([N+](=O)[O-])cc3Cl)CC2)ccc1-c1c(C)c(=O)[nH]c(=O)n1C
Ki (ADRA2C; ligand displacement, radioligand): 623 nM

CCOc1ccc(C(=O)CC(SCc2ccc(OC)cc2)C(=O)O)cc1 (stereo not drawn)
Ki (PLEKHA3; ligand displacement, FP): 27000 nM

c1coc(-c2n[nH]cc2-c2ccnc3ccccc23)c1
IC50 (MAPK14; enzyme activity, inhibitor, ADP detection): 1800 nM

CCOc1ccc(C(=O)CC(SCc2ccc(F)cc2)C(=O)O)cc1 (stereo not drawn)
Ki (PLEKHA3; ligand displacement, FP): 13800 nM

Cc1cccc(NC(=O)Cn2cc(CO)c3ccccc32)c1
Kd (Fibroblast growth factor 14; binding, SPR): 1900 nM

Cc1cc(Oc2ncccc2CN2CCN(c3ccc([N+](=O)[O-])cc3C(F)(F)F)CC2)ccc1-c1c(C)c(=O)[nH]c(=O)n1C
Ki (ADRA2C; ligand displacement, radioligand): 401 nM

COc1ccc(C(=O)CC(SCc2ccc(Cl)cc2)C(=O)O)cc1 (stereo not drawn)
Ki (PLEKHA3; ligand displacement, FP): 13200 nM

Cc1cc(Oc2ncccc2CN2CCN(c3ccccc3C#N)CC2)ccc1-c1c(C)c(=O)[nH]c(=O)n1C
Ki (ADRA2C; ligand displacement, radioligand): 56.3 nM

O=C(O)c1cc(-c2ccc(-c3cc[nH]n3)cc2)c2ccc(-c3ccc(C(F)(F)F)cc3)cc2c1
Ki (ADRA2C; cell-free assay, radioligand): 6500 nM

Cc1cc(Oc2ncccc2CN2CCN(c3cccc4ccccc34)CC2)ccc1-c1c(C)c(=O)[nH]c(=O)n1C
Ki (ADRA2C; ligand displacement, radioligand): 14.3 nM

c1ccc(-c2n[nH]cc2-c2ccncc2)nc1
IC50 (MAPK14; enzyme activity, inhibitor, ADP detection): 4500 nM
